According to ChEMBL document CHEMBL1137088, “Distamycin analogues with enhanced lipophilicity: synthesis and antimicrobial activity” (2004):
In brackets after ≈: the same amount, converted by molar mass. Several values for one entry are separate records, joined by “and”; a condition that tells them apart may be missing. Equal entries are not always repeated. Activity calls are given as the source filed them. The calls are words filed in the database; no cut-off is given here.

Columns and labels:
[1] = test system: Mycolicibacterium fortuitum; experiment: Antibacterial activity against Mycobacterium fortuitum NCTC 10394 strain.; assay type: functional
Enterococcus faecalis [2] = experiment: Antibacterial activity against Streptococcus faecalis NCTC 775 strain.; assay type: functional
Proteus vulgaris = experiment: Antibacterial activity against Proteus vulgaris NCTC 4175 strain.; assay type: functional
[3] = Antifungal activity against Candida albicans NCPF 3179 strain; na = not active; assay type: functional
Klebsiella aerogenes [4] = experiment: Antibacterial activity against Klebsiella aerogenes WRL CN 345 strain.; assay type: functional, WRL CN 375
[5] = Antibacterial activity against Enterobacter cloacae NCTC 10005 strain; assay type: functional
Escherichia coli [6] = experiment: Antibacterial activity against Escherichia coli NCTC 9001 strain; assay type: functional
Aspergillus nidulans [7] = experiment: Antifungal activity against Aspergillus nidulans CABI 0160037 strain; assay type: functional
Staphylococcus aureus [8] = experiment: Antibacterial activity against MRSA PHLS M1 strain; na = not active; assay type: functional, organism-based
Staphylococcus aureus [9] = experiment: Antibacterial activity against Staphylococcus aureus NCTC 6571 strain.; assay type: functional
Aspergillus niger [10] = experiment: Antifungal activity against Aspergillus niger IMI17454 strain.; assay type: functional
Escherichia coli [11] = experiment: Antibacterial activity against Escherichia coli NCTC 9001 strain.; assay type: functional, organism-based
Enterobacter cloacae = experiment: Antibacterial activity against Enterobacter cloacae NCTC 10005 strain.; assay type: functional, organism-based
Staphylococcus aureus [12] = experiment: Antibacterial activity against MRSA PHLS M1 strain; assay type: functional
[13] = Antibacterial activity against Proteus vulgaris NCTC 4175 strain; na = not active; assay type: functional
Candida albicans = experiment: Antifungal activity against Candida albicans NCPF 3179 strain.; assay type: functional
Staphylococcus aureus [14] = experiment: Antibacterial activity against Staphylococcus aureus NCTC 6571 strain; na = not active; assay type: functional, organism-based
Aspergillus niger [15] = experiment: Antifungal activity against Aspergillus niger IMI17454 strain; na = not active; assay type: functional
Enterococcus faecalis [16] = experiment: Antibacterial activity against Streptococcus faecalis NCTC 775 strain; na = not active; assay type: functional, organism-based
Aspergillus nidulans [17] = experiment: Antifungal activity against Aspergillus nidulans CABI 0160037 strain; na = not active; assay type: functional
[18] = test system: Mycolicibacterium fortuitum; experiment: Antibacterial activity against Mycobacterium fortuitum NCTC 10394 strain; na = not active; assay type: functional, organism-based
Klebsiella aerogenes [19] = experiment: Antibacterial activity against Klebsiella aerogenes WRL CN 345 strain; na = not active; assay type: functional, organism-based
Staphylococcus aureus [20] = experiment: Antibacterial activity against methicillin-resistant Staphylococcus aureus (MRSA) PHLS M1 strain.; assay type: functional
Procedure, shortened: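 Read-out is the minimum inhibitory concentration, reported in µM. Amoxycillin is tested alongside as the reference antibiotic.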

[21] = Klebsiella aerogenes, WRL CN 375, read-out: MIC
[22] = Aspergillus niger, read-out: MIC
[23] = Candida albicans, read-out: MIC

Question: What does the source list for `CC(C)CCn1cc(NC(=O)c2cc(NC=O)cn2C)cc1C(=O)Nc1cc(C(=O)NCCCN2CCN(C)CC2)n(C)c1`?
Answer: MIC [1]: 69.3 µM (≈ 42.1 µg/mL); MIC (Enterococcus faecalis [2]): 69.3 µM (≈ 42.1 µg/mL); MIC (Proteus vulgaris): 140 µM (≈ 85.1 µg/mL); MIC [3]: inactive; MIC (Klebsiella aerogenes [4]; [21]): 140 µM (≈ 85.1 µg/mL); MIC [5]: 140 µM (≈ 85.1 µg/mL); MIC (Escherichia coli [6]): 140 µM (≈ 85.1 µg/mL); MIC (Aspergillus nidulans [7]): 69.3 µM (≈ 42.1 µg/mL); MIC (Staphylococcus aureus [8]): inactive; MIC (Staphylococcus aureus [9]): 140 µM (≈ 85.1 µg/mL); MIC (Aspergillus niger [10]; [22]): 140 µM (≈ 85.1 µg/mL)

Question: With `COc1ccc(CC(=O)Nc2cc(C(=O)Nc3cc(C(=O)Nc4cc(C(=O)NCCCN(C)C)n(C)c4)n(CCC(C)C)c3)n(C)c2)cc1` as the compound, how does the MIC [1] read?
Answer: 15.9 µM (≈ 10.7 µg/mL)

Question: What about the MIC (Escherichia coli [11]) of the same compound?
Answer: inactive

Question: And the MIC (Enterococcus faecalis [2])?
Answer: 15.9 µM (≈ 10.7 µg/mL)

Question: And the MIC (Enterobacter cloacae)?
Answer: inactive

Question: And the MIC (Klebsiella aerogenes [4]; [21])?
Answer: 15.9 µM (≈ 10.7 µg/mL)

Question: What about the MIC (Staphylococcus aureus [12]) of the same compound?
Answer: 63.6 µM (≈ 42.8 µg/mL)

Question: And the MIC (Aspergillus nidulans [7])?
Answer: 15.9 µM (≈ 10.7 µg/mL)

Question: What about the MIC [13] of the same compound?
Answer: inactive

Question: What about the MIC (Candida albicans; [23]) of the same compound?
Answer: 15.9 µM (≈ 10.7 µg/mL)

Question: What about the MIC (Staphylococcus aureus [9]) of the same compound?
Answer: 15.9 µM (≈ 10.7 µg/mL)

Question: What about the MIC (Aspergillus niger [10]; [22]) of the same compound?
Answer: 15.9 µM (≈ 10.7 µg/mL)

Question: Which MIC (Staphylococcus aureus [14]) does the source give for `Cc1sc(NC=O)cc1C(=O)Nc1cc(C(=O)Nc2cc(C(=O)NCCCN(C)C)n(C)c2)n(C)c1` here?
Answer: inactive

Question: And the MIC (Aspergillus niger [15])?
Answer: inactive

Question: And the MIC (Escherichia coli [11])?
Answer: inactive

Question: What about the MIC (Proteus vulgaris) of the same compound?
Answer: 79.6 µM (≈ 40.9 µg/mL)

Question: And the MIC (Enterobacter cloacae)?
Answer: inactive

Question: And the MIC (Enterococcus faecalis [16])?
Answer: inactive

Question: What about the MIC (Aspergillus nidulans [17]) of the same compound?
Answer: inactive

Question: And the MIC [18]?
Answer: inactive

Question: What about the MIC (Candida albicans; [23]) of the same compound?
Answer: 159 µM (≈ 81.7 µg/mL)

Question: What about the MIC (Staphylococcus aureus [8]) of the same compound?
Answer: inactive

Question: What about the MIC (Klebsiella aerogenes [19]) of the same compound?
Answer: inactive

Question: With `CN(C)CCCNC(=O)c1cc(NC(=O)c2cc(NC(=O)c3cc(NC=O)cn3C)cn2C)cn1C` as the compound, how does the MIC (Aspergillus niger [15]) read?
Answer: inactive

Question: What about the MIC (Escherichia coli [11]) of the same compound?
Answer: inactive

Question: And the MIC (Enterococcus faecalis [2])?
Answer: 0.31 µM (≈ 0.154 µg/mL)

Question: What about the MIC (Proteus vulgaris) of the same compound?
Answer: 164 µM (≈ 81.4 µg/mL)

Question: What about the MIC [3] of the same compound?
Answer: inactive

Question: And the MIC (Enterobacter cloacae)?
Answer: inactive

Question: And the MIC (Aspergillus nidulans [17])?
Answer: inactive

Question: What about the MIC [18] of the same compound?
Answer: inactive

Question: And the MIC (Staphylococcus aureus [8])?
Answer: inactive

Question: And the MIC (Staphylococcus aureus [9])?
Answer: 10 µM (≈ 4.97 µg/mL)

Question: And the MIC (Klebsiella aerogenes [19])?
Answer: inactive

Question: What does the source list for `CC(C)n1cc(NC(=O)c2cc(NC=O)cn2C)cc1C(=O)Nc1cc(C(=O)NCCCN2CCOCC2)n(C)c1`?
Answer: MIC (Staphylococcus aureus [14]): inactive; MIC (Aspergillus niger [15]): inactive; MIC (Escherichia coli [11]): inactive; MIC [3]: inactive; MIC (Enterobacter cloacae): inactive; MIC (Enterococcus faecalis [16]): inactive; MIC [13]: inactive; MIC (Aspergillus nidulans [17]): inactive; MIC [18]: inactive; MIC (Staphylococcus aureus [8]): inactive; MIC (Klebsiella aerogenes [19]): inactive

Question: For `CC(C)n1cc(NC(=O)c2cc(NC=O)cn2C)cc1C(=O)Nc1cc(C(=O)NCCCN(C)C)n(C)c1`, which MIC (Staphylococcus aureus [14]) is on record?
Answer: inactive

Question: And the MIC (Escherichia coli [11])?
Answer: inactive

Question: What about the MIC (Enterococcus faecalis [2]) of the same compound?
Answer: 157 µM (≈ 82.4 µg/mL)

Question: What about the MIC (Proteus vulgaris) of the same compound?
Answer: 157 µM (≈ 82.4 µg/mL)

Question: What about the MIC [3] of the same compound?
Answer: inactive

Question: And the MIC (Enterobacter cloacae)?
Answer: inactive

Question: And the MIC (Klebsiella aerogenes [4]; [21])?
Answer: 39.1 µM (≈ 20.5 µg/mL)

Question: What about the MIC (Aspergillus nidulans [17]) of the same compound?
Answer: inactive

Question: What about the MIC [18] of the same compound?
Answer: inactive

Question: And the MIC (Staphylococcus aureus [20])?
Answer: 157 µM (≈ 82.4 µg/mL)

Question: And the MIC (Aspergillus niger [10]; [22])?
Answer: 157 µM (≈ 82.4 µg/mL)

Question: Which MIC [1] does the source give for `CC(=O)Nc1cc(C(=O)Nc2cc(C(=O)Nc3cc(C(=O)NCCCN(C)C)n(C)c3)c(C)s2)n(C)c1` here?
Answer: 38.9 µM (≈ 20.5 µg/mL)

Question: And the MIC (Proteus vulgaris)?
Answer: 156 µM (≈ 82.3 µg/mL)

Question: And the MIC (Klebsiella aerogenes [4]; [21])?
Answer: 156 µM (≈ 82.3 µg/mL)

Question: What about the MIC [5] of the same compound?
Answer: 156 µM (≈ 82.3 µg/mL)

Question: And the MIC (Enterococcus faecalis [16])?
Answer: inactive

Question: And the MIC (Escherichia coli [6])?
Answer: 156 µM (≈ 82.3 µg/mL)

Question: What about the MIC (Aspergillus nidulans [7]) of the same compound?
Answer: 38.9 µM (≈ 20.5 µg/mL)

Question: What about the MIC (Candida albicans; [23]) of the same compound?
Answer: 156 µM (≈ 82.3 µg/mL)

Question: What about the MIC (Staphylococcus aureus [20]) of the same compound?
Answer: 156 µM (≈ 82.3 µg/mL)

Question: And the MIC (Staphylococcus aureus [9])?
Answer: 78.5 µM (≈ 41.4 µg/mL)

Question: And the MIC (Aspergillus niger [10]; [22])?
Answer: 156 µM (≈ 82.3 µg/mL)

Question: With `CC(=O)Nc1cc(C(=O)Nc2cc(C(=O)Nc3cc(C(=O)NCCCN(C)C)n(C)c3)n(C(C)C)c2)n(C)c1` as the compound, how does the MIC [1] read?
Answer: 147 µM (≈ 79.2 µg/mL)

Question: And the MIC (Staphylococcus aureus [14])?
Answer: inactive

Question: And the MIC (Escherichia coli [11])?
Answer: inactive

Question: And the MIC (Enterococcus faecalis [2])?
Answer: 73.5 µM (≈ 39.6 µg/mL)

Question: And the MIC (Proteus vulgaris)?
Answer: 153 µM (≈ 82.4 µg/mL)

Question: And the MIC (Enterobacter cloacae)?
Answer: inactive

Question: What about the MIC (Klebsiella aerogenes [4]) of the same compound?
Answer: 147 µM (≈ 79.2 µg/mL)

Question: And the MIC (Klebsiella aerogenes [4]; [21])?
Answer: 153 µM (≈ 82.4 µg/mL)

Question: And the MIC (Enterococcus faecalis [16])?
Answer: inactive

Question: What about the MIC [13] of the same compound?
Answer: inactive

Question: And the MIC (Aspergillus nidulans [17])?
Answer: inactive

Question: What about the MIC [18] of the same compound?
Answer: inactive

Question: And the MIC (Candida albicans)?
Answer: 147 µM (≈ 79.2 µg/mL)

Question: What about the MIC (Candida albicans; [23]) of the same compound?
Answer: 153 µM (≈ 82.4 µg/mL)

Question: What about the MIC (Staphylococcus aureus [8]) of the same compound?
Answer: inactive

Question: What about the MIC (Aspergillus niger [10]) of the same compound?
Answer: 153 µM and 73.5 µM

Question: With `CC(C)CCn1cc(NC(=O)c2cc(NC=O)cn2C)cc1C(=O)Nc1cc(C(=O)NCCCN2CCOCC2)n(C)c1` as the compound, how does the MIC (Staphylococcus aureus [14]) read?
Answer: inactive

Question: And the MIC (Escherichia coli [11])?
Answer: inactive

Question: And the MIC [3]?
Answer: inactive

Question: What about the MIC (Enterobacter cloacae) of the same compound?
Answer: inactive

Question: What about the MIC (Enterococcus faecalis [16]) of the same compound?
Answer: inactive

Question: And the MIC [13]?
Answer: inactive

Question: And the MIC (Aspergillus nidulans [17])?
Answer: inactive

Question: What about the MIC [18] of the same compound?
Answer: inactive

Question: What about the MIC (Staphylococcus aureus [20]) of the same compound?
Answer: 70.6 µM (≈ 42 µg/mL)

Question: And the MIC (Klebsiella aerogenes [19])?
Answer: inactive

Question: What about the MIC (Aspergillus niger [10]; [22]) of the same compound?
Answer: 70.6 µM (≈ 42 µg/mL)
